PGC1a acetyl inh – modulators of PGC1a acetylation. U2OS PGC1a acetylation, AlphaScreen anti-acetyl-lysine; with virally co-expressed GCN5 acetyltransferase. inhibition, % at 15.6 µM. 350,000 tested, 0.17% active. AID 651687;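 active = every replicate shows inhibition of at least 40%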;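 also: 0% = neutral control wells and 100% = positive control wells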
rRNA inh HTS – inhibits bacterial ribosomal RNA function over humanized ribosomes. E. coli WT GFP vs humanized-ribosome RFP mutants, fluorescence, 24 h; stronger effect = lower value; DMSO median 0, no signal -100. GFP signal change (wild-type ribosome), % (no concentration beside the values). 350,000 tested, 1.6% active;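 active = significant combined selectivity score with lowered wild-type GFP, culture density cut under 30%, mutant RFP and density less affected; inactive = any of these conditions unmet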
S100A4 MyoIIA – inhibitors of human S100A4 binding to myosin IIA peptide. inhibition, % at 10.7 µM. S100A4/TAMRA-MyoIIA peptide fluorescence polarization. AID 652163. 360,000 tested, 0.14% active;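 active = mean inhibition of at least 70% across replicates, with every replicate also reaching that level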
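Test system: S100A4 monomer protein; Medium: HEPES pH 7.2 with CaCl2, KCl, NaCl, DTT, Triton; Probe or stimulus: TAMRA-labelled myosin IIA heavy-chain peptide probe, 5 nM; Doses: one dose per compound; Times: polarization read 5 min after assay mix addition, stable 5–60 min; Benchmarks: neutral control DMSO, positive control TFP.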
ERAP1 inh – ERAP1 (human) enzyme inhibition; recombinant ERAP1, Leu-AMC fluorescence, 60 min; 340,000 tested, 0.15% active; Q9NZ08; inhibition, % at 10.7 µM;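 active = mean replicate inhibition of at least 30%, or all replicates individually reaching that 30% level; inactive = mean below 30% and not every replicate reaching it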;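 also: 0% = neutral control wells and 100% = L-leucinethiol positive control wells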
Target sequence (Q9NZ08 whole entry, looked up): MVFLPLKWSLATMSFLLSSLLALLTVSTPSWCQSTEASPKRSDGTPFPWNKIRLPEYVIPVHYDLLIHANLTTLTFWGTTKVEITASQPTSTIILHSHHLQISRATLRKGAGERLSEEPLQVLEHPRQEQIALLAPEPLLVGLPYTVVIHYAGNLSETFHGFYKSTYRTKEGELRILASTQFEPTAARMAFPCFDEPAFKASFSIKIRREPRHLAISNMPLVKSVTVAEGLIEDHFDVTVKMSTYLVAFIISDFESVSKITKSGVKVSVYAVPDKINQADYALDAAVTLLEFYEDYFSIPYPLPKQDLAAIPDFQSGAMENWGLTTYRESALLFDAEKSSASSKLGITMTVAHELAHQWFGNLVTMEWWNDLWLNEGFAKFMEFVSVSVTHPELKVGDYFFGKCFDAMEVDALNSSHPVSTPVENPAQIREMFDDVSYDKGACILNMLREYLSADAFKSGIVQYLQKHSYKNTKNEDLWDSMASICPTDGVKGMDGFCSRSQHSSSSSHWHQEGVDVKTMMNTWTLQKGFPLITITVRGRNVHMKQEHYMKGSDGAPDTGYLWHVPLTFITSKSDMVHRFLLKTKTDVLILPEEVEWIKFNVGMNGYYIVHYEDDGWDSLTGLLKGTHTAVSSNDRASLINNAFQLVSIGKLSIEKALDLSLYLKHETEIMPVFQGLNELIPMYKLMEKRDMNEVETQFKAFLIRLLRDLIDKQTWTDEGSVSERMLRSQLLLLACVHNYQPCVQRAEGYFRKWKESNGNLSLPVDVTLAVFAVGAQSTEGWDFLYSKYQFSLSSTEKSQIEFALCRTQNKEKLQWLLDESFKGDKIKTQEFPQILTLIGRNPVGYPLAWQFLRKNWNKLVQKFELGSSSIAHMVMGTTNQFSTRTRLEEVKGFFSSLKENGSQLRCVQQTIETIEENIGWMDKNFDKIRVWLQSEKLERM
ARNT TACC3 PPI – disruptors of human ARNT/TACC3 interaction; Q9Y6A5; AID 623870; 390,000 tested, 0.66% active; AlphaScreen His-ARNT PAS-B/GST-TACC3 binding, luminescence; TACC3 fragment carries E629A point mutation; inhibition, % at 9.99 µM;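 active = mean inhibition of replicates at least 50% and at least half of replicates each reaching 50%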;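 also: 0% = complete ARNT plus TACC3 wells and 100% = ARNT alone without TACC3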
Casp6 inh – caspase-6 (human) enzyme inhibition; purified caspase-6, Z-VEID-R110 cleavage fluorescence; inhibition, % at 12.5 µM; 350,000 tested, 0.53% active; AID 686996;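 active = mean inhibition across replicates at least about 35%, with every replicate also reaching that limit, limit read from the data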;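 also: 0% = median of neutral control wells and 100% = no fluorescence left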
The depositor's hits bear a star; x = no result given. Compounds with a hit are over-represented: about 2.4% of the library has one in this group of screens.

SMILES | PGC1a acetyl inh | rRNA inh HTS | S100A4 MyoIIA | ERAP1 inh | ARNT TACC3 PPI | Casp6 inh
N=c1sccn1CC(=O)Nc1ccccc1Sc1ccccc1 | 72.9* | 9.8 | -0.6 | -1.7 | 5.6 | -5.5
CCSc1ccccc1C(=O)NCCCn1ccnc1 | 94.6* | x | x | x | -3.0 | x
CCCCn1c(N)c(N(CCOC)C(=O)c2cc(-c3ccco3)nc3ccccc23)c(=O)[nH]c1=O | x | 0.0 | -4.2 | 2.4 | 6.4 | 61.3*
CN1C(=O)c2cc(NS(=O)(=O)c3ccccc3Cl)ccc2OC[C@@H]2O[C@@H](CC(=O)O)CC[C@@H]21 | 5.0 | -1.4 | -4.8 | 1.2 | 12.0 | 0.5
CC1OC(OCC2OC(Oc3c(-c4ccc(O)cc4)oc4cc(O)cc(O)c4c3=O)C(O)C(O)C2O)C(O)C(O)C1O (stereo unspecified) | 2.0 | 4.2 | -1.6 | 2.5 | 2.7 | 54.1*
CN1CCc2cc3c(c4c2[C@H]1[C@H](O)c1ccccc1-4)OCO3 | x | -56.0 | 32.7 | 3.2 | 34.4 | 49.3*
C[C@@H]1CN([C@@H](C)CO)C(=O)c2cc(NC(=O)NC3CCCCC3)ccc2O[C@@H](C)CCCCO[C@@H]1CN(C)S(=O)(=O)c1cn(C)cn1 | 11.3 | -0.9 | 136.3* | -4.4 | 3.8 | -0.9
COC(=O)c1ccc(COc2ccc(C)cc2[N+](=O)[O-])o1 | 14.4 | -23.9* | -2.8 | 1.9 | 2.3 | -0.8
CN1C(=O)c2cc(NC(=O)C3CCCCC3)ccc2OC[C@@H]2O[C@@H](CC(=O)NCCc3ccncc3)CC[C@H]21 | -5.3 | 3.3 | 7.3 | -0.9 | -4.0 | -3.9
CC(=O)NCCc1nc2cc(NC(=O)c3cccs3)ccc2n1C | 4.1 | 14.1 | -2.4 | -1.1 | -3.1 | 2.0
O=C(O)c1sccc1Oc1ccc(NS(=O)(=O)c2ccc(Cl)cc2)cc1 | x | -20.6 | 1.2 | -6.4 | -0.5 | 3.7
O=C(COC(=O)/C=C/c1ccc(Br)o1)Nc1ccc2[nH]c(=O)[nH]c2c1 | 7.4 | 12.7 | 1.8 | 2.8 | -11.1 | 0.0
Cn1cnnc1SCC(=O)Nc1ccc2nc(SCc3ccccc3F)sc2c1 | -11.7 | -23.2* | -6.6 | -4.8 | -6.8 | 0.1
CCc1c(C)c(C#N)c2nc3ccccc3n2c1NCCCN(C)C | -12.4 | -5.2 | 0.7 | -3.0 | x | -0.6
COc1cccc(CNC(=O)C[C@@H]2C=C[C@@H](NC(=O)C3CC3)[C@@H](CO)O2)c1 | 8.0 | 0.7 | 9.4 | -0.7 | 5.4 | -3.7
Cc1cc(C)c(Nc2cc(S(=O)(=O)O)c(N)c3c2C(=O)c2ccccc2C3=O)c(C)c1 | x | x | x | x | 54.6* | x
COCC(=O)Nc1ccc2c(c1)C(=O)N(C)[C@H]1CC[C@@H](CC(=O)OC)O[C@@H]1CO2 | -3.0 | 2.7 | x | x | 7.1 | x
O=C(C1CCC1)N1CC(=O)N2[C@@H](CO)[C@@H](c3ccc(C#CCc4ccccc4)cc3)[C@@H]2C1 | -9.3 | 3.6 | 1.5 | 0.8 | x | 2.3
COc1ccc(C(=O)NC(=S)NNC(=O)c2cnccn2)cc1 | x | x | x | x | 59.0* | x
CCCC(=O)Nc1ccc2c(c1)OC[C@H](C)N(Cc1ccncc1)C[C@H](C)[C@H](OC)CN(C)C2=O | 4.0 | -3.2 | -1.6 | 12.1 | -4.3 | -11.9
O=C(C1CCOCC1)N1CC(=O)N2[C@@H](CO)[C@H](c3ccc(C#CC4CCCCC4)cc3)[C@@H]2C1 | -7.0 | 6.8 | -1.9 | 2.0 | x | -1.2
COc1ccc2c3c(n(C)c2c1)[C@H](CO)N(C(=O)CN1CCOCC1)CC31CN(C(=O)CC2CC2)C1 | x | 2.3 | -3.8 | -0.8 | x | -0.2
COC(=O)c1c(-c2ccccc2)noc1C | -5.4 | 11.4 | 0.7 | -2.4 | -3.2 | -2.9
Nc1cc(C(Cl)=C(Cl)Cl)c(S(N)(=O)=O)cc1S(N)(=O)=O | 2.1 | -3.3 | 19.5 | -0.7 | -14.2 | 76.3*
CC(=O)c1sc(C(=O)O)c(-c2ccco2)c1-c1ccco1 | 7.7 | -3.7 | -1.0 | 5.4 | 28.5 | 64.5*
SMILES | PGC1a acetyl inh | rRNA inh HTS | S100A4 MyoIIA | ERAP1 inh | ARNT TACC3 PPI | Casp6 inh
Cc1cc(Nc2ccc(Br)cc2)n2nc(C)nc2n1 | x | -0.4 | -0.8 | -0.5 | 11.0* | 0.3
Cc1nnc(NC(=O)c2ccc(S(=O)(=O)N3CCCCC3C)cc2)o1 (stereo unspecified) | -4.7 | -33.2 | -1.9 | 1.4 | 51.2* | 3.4
COc1ccccc1C(=O)N/C(=C\c1ccc(Br)cc1)C(=O)N1CCCC1 | 9.4 | -40.2* | 1.6 | 0.9 | x | 6.7
CO[C@H]1CN(C)C(=O)c2cc(NC(=O)Cc3ccccc3)ccc2OC[C@@H](C)NC[C@H]1C | -7.5 | x | 0.8 | x | -2.3 | x
C(=N\N1CCN(c2ccccn2)CC1)/c1cccc2ccccc12 | -2.0 | -20.8* | -0.2 | 1.8 | 16.8 | -0.6
O=C(CSc1ccc(-c2ccc(F)cc2)nn1)NCCc1ccccc1 | -1.2 | 10.9 | -56.5 | -0.3 | 4.3 | 1.4
COC1=C(Nc2ccc(C)cc2)C(=O)c2ccccc2C1=O | x | -11.2 | -1.6 | 2.0 | 50.7* | 7.1
Cc1c(Cl)cnn1CC(=O)NC1C(=O)N2C(C(=O)O)=C(CSc3nnnn3C)CSC12 (stereo unspecified) | -6.8 | -10.3 | 1.9 | 0.3 | -0.8 | x
Oc1c(CN2CCN(c3ccccn3)CC2)cc(Cl)c2cccnc12 | 13.6 | x | x | x | 59.6* | x
O=C(NCCCn1ccnc1)Nc1cccc(Cl)c1 | -0.2 | x | x | x | 60.9* | x
C[C@@H]1CN([C@H](C)CO)C(=O)c2cccc(NS(=O)(=O)c3ccc(Cl)cc3)c2O[C@@H]1CN(C)Cc1ccc(-c2ccccc2)cc1 | -8.6 | 2.4 | 2.8 | -3.2 | 2.1 | x
O=C(N[C@@H]1CC[C@@H](CCn2cc(-c3ccccn3)nn2)O[C@@H]1CO)c1ccc(F)cc1 | -2.6 | -2.1 | -0.6 | 2.5 | x | 4.7
O=C(N/N=C/c1cccnc1)c1ccc(CN2c3cccc4cccc(c34)S2(=O)=O)cc1 | x | -17.6* | -3.3 | -2.8 | 1.3 | -3.2
Oc1cccc(C=NNc2ccccn2)c1 | 10.9 | 18.0 | -2.4 | 1.5 | 12.7 | -0.3
CCCNC(=O)N1CC[C@@H]2[C@H]1c1cc(-c3ccccc3)ccc1N(C)[C@H]2CO | -5.1 | -7.9 | -21.9 | 3.4 | -4.4 | -2.1
C[C@H](NC(=O)C[C@H]1C[C@@H]2c3cc(NC(=O)CN(C)C)ccc3O[C@@H]2[C@H](CO)O1)c1ccccc1 | -5.1 | 5.5 | 107.6* | 2.6 | -0.5 | 3.7
C[C@@H]1CCCCO[C@@H](CN(C)Cc2ccc(Cl)c(Cl)c2)[C@H](C)CN([C@@H](C)CO)C(=O)c2cc(NC(=O)C3CCCCC3)ccc2O1 | -40.7 | 2.0 | 6.3 | -2.5 | -5.2 | -0.3

From PubChem BioAssay
